The test system of data set [1] is C2C12. The data set is described as follows: Effect on glucose consumption in mouse C2C12 cells at 30 ug/ml after 24 hrs. In kind it is functional, cell-based. In short, it runs like this: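 C2C12 myoblasts are grown in high-glucose DMEM with 10% FBS at 37 °C, 5% CO2. At confluence they are switched to DMEM with 10% horse serum for 8 days to form myotubes. Myotubes are then given 10% FBS high-glucose DMEM with or without 30 μg/mL compound for 24 h. Glucose remaining in the medium is measured to calculate glucose consumption.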

The nature of data set [2]: Chemical stability of the compound at 80 degC. In kind it is physicochemical.
Data set [3] is described as follows: Drug level in aqueous solution treated with (2S,3R,10R,13R,14S,17S)-2,3,6,14-tetrahydroxy-10,13-dimethyl-17-((2R,3R)-2,3,6-trihydroxy-6-methylheptan-2-yl)-3,4,10,11,12,13,14,15,16,17-decahydro-1H-cyclopenta[a]phenanthren-7(2H)-one at pH 3. In kind it is physicochemical. The conditions noted are these: buffer.
Data set [4] can be described thus: Drug level in aqueous solution treated with 20-hydroxyecdysone at 120 mg at pH 6 to 6.5 measured at 6 to 7 hrs hrs by HPLC-DAD analysis. In kind it is physicochemical. The conditions noted are these: in vivo. A digest of the protocol: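 20E was reacted with NaOH at room temperature, and the mixture was set to pH 6−6.5 with acetic acid before evaporation under nitrogen. Products were quantified by C18 HPLC with an aqueous acetonitrile gradient, using AUC at λmax against calibration dilutions of isolated compounds. Amounts are expressed relative to initial 20E.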

Data set [5] in a line: Chemical stability of the compound in acidic media at pH 3 at room temperature. The conditions noted are these: buffer. In kind it is physicochemical.
The target of data set [6] is RAC-alpha serine/threonine-protein kinase (Mus musculus) (UniProt P31750). Description: Induction of Akt phosphorylation in mouse C2C12 cells at 30 ug/ml pretreated with compound for 24 hrs followed by fresh medium with compound addition measured after 2 hrs by Western blot analysis. In kind it is cell-based. A digest of the protocol: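 Differentiated C2C12 myotubes (8 days in horse serum medium) are exposed to 30 μg/mL compound in 10% FBS high-glucose DMEM for 24 h, without overnight serum starvation. Fresh medium with the same compound concentration is added for a further 2 h. Cells are lysed in SDS sample buffer, resolved on 10% SDS-PAGE, transferred to PVDF and probed for phospho- and total Akt.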
For orientation: A western blot detects proteins with antibodies after separation by electrophoresis.

Data set [7] is described as follows: Drug level in aqueous solution treated with (2S,3R,5R,10S,13R,17S)-2,3,7-trihydroxy-10,13-dimethyl-17-((2R,3R)-2,3,6-trihydroxy-6-methylheptan-2-yl)-2,3,4,5,12,13,16,17-octahydro-1H-cyclopenta[a]phenanthren-6(10H)-one at 80 degC after 4 days. The note with it: buffer, 96 h. In kind it is physicochemical.
A short description of data set [8]: Chemical stability of the compound in neutral media at room temperature. In kind it is physicochemical.
A short description of data set [9]: Chemical stability of the compound in basic media at pH 8 at room temperature. In kind it is physicochemical. The note with it: buffer.
Data set [10] can be described thus: Half life of the compound by HPLC analysis in presence of NaOH. In kind it is physicochemical. A digest of the protocol: (§1)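 20E (120 mg) is stirred at room temperature (22−25 °C) in 70% aqueous MeOH with 2% NaOH, and aliquots are taken over time. Analysis is by analytical HPLC on a C18 column with an aqueous acetonitrile gradient and 9.6% acetic acid, 1 mL/min. Compounds are quantified from peak AUC at each λmax against calibration dilutions and expressed relative to initial 20E. Three independent experiments; one-phase decay regression.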

Data set [11] can be described thus: Drug level in aqueous solution treated with (2S,3R,10R,13R,14S,17S)-2,3,6,14-tetrahydroxy-10,13-dimethyl-17-((2R,3R)-2,3,6-trihydroxy-6-methylheptan-2-yl)-3,4,10,11,12,13,14,15,16,17-decahydro-1H-cyclopenta[a]phenanthren-7(2H)-one at pH 8. In kind it is physicochemical. The note with it: buffer.
Data set [12] in a line: Drug level in aqueous solution treated with 20-hydroxyecdysone at 120 mg incubated for 2 days measured at 0.5 to 48 hrs by HPLC-DAD analysis in presence of NaOH. The note with it: in vivo. In kind it is physicochemical. A digest of the protocol: as §1
The nature of data set [13]: Drug level in aqueous solution treated with (2S,3R,5R,9R,10R,13R,14S,17S)-2,3,14-trihydroxy-10,13-dimethyl-17-((2R,3R)-2,3,6-trihydroxy-6-methylheptan-2-yl)-2,3,4,5,9,11,12,13,14,15,16,17-dodecahydro-1H-cyclopenta[a]phenanthren-6(10H)-one at 120 mg incubated for 2 days measured at 0.5 to 48 hrs by HPLC-DAD analysis in presence of NaOH. In kind it is physicochemical. The note with it: in vivo. A digest of the protocol: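 120 mg 20E stirred with 100 mg NaOH at room temperature (22−25 °C) and sampled over time. Samples were analysed by HPLC on a C18 column using an aqueous acetonitrile gradient with acetic acid at 1 mL/min. Peak AUC was read at each compound's λmax and calibrated against dilutions of isolated compounds. Amounts are relative to initial 20E; three independent experiments.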

The source made the active and inactive calls. The rule behind the calls is not given here.

In general, half-life refers to the time in which the quantity being followed falls by half.

Sequence of RAC-alpha serine/threonine-protein kinase (Mus musculus) (P31750 whole entry): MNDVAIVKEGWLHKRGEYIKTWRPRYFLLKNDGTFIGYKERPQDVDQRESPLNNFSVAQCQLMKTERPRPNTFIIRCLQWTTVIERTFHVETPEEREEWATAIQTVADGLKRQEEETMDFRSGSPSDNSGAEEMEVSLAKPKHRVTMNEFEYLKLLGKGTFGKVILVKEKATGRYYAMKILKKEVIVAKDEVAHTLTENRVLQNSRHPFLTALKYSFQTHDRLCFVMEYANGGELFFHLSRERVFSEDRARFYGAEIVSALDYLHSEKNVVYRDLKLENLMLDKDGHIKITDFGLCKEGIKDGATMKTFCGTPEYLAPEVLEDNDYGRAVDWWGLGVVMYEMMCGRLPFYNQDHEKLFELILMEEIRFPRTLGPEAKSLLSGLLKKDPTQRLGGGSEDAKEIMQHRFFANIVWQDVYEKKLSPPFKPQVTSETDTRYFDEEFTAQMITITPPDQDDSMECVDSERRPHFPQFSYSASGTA

With `CC(C)(O)CC[C@@H](O)[C@](C)(O)[C@H]1CC[C@@]2(O)C3=CC(=O)[C@@H]4C[C@@H](O)[C@@H](O)C[C@]4(C)C3=CC[C@]12C`, the result in [1] was inactive.

On to `CC(C)(O)CC[C@@H](O)[C@](C)(O)[C@H]1CC=C2C3=C(CC[C@@]21C)[C@@]1(C)C[C@H](O)[C@H](O)CC1=C(O)C3=O`, for which the Stability entry in data set [2], in data set [5], in [8] and in data set [9] was “Stable” in each case. Further, the Drug metabolism entry in data set [3], in data set [4] and in data set [7] was “metabolite_detected” in each case. Also, the result in data set [6] was Active. Besides, the outcome in data set [1] was inactive.

With `CC(C)(O)CC[C@@H](O)[C@](C)(O)[C@H]1CC[C@@]2(O)C3=CC(=O)[C@@H]4C[C@@H](O)[C@@H](O)C[C@]4(C)[C@H]3CC[C@]12C` [20-HYDROXYECDYSONE], in [10], the half-life is 1.39 h. In addition, the outcome in data set [6] and in data set [1] was inactive.

As to `CC(C)(O)CC[C@@H](O)[C@](C)(O)[C@H]1CC=C2C3=C(O)C(=O)[C@@H]4C[C@@H](O)[C@@H](O)C[C@]4(C)C3=CC[C@@]21C`, the Drug metabolism entry in data set [11] and in data set [12] was “metabolite_detected” throughout. For the same compound, the Stability result in data set [5], in data set [8] and in data set [9] was “Stable” each time. Also, the result in data set [6] and in data set [1] was inactive.

As for `CC(C)(O)CC[C@@H](O)[C@](C)(O)[C@H]1CC[C@@]2(O)C3=C(CC[C@]12C)[C@@]1(C)C[C@H](O)[C@H](O)CC1=C(O)C3=O`, the Drug metabolism entry in data set [12] is “metabolite_detected”. Also, the result in [1] was inactive.

For `CC(C)(O)CC[C@@H](O)[C@](C)(O)[C@H]1CC[C@@]2(O)C3=CC(=O)[C@@H]4C[C@@H](O)[C@@H](O)C[C@]4(C)[C@@]3(O)CC[C@]12C`, in data set [13], the Drug metabolism entry is “metabolite_detected”. Besides, the outcome in data set [1] was inactive.

Consider `CC(C)(O)CC[C@@H](O)[C@](C)(O)[C@H]1CC[C@@]2(O)C3=CC(=O)[C@H]4C[C@@H](O)[C@@H](O)C[C@]4(C)[C@@]3(O)CC[C@]12C`, for which the result in data set [6] was Active. For the same compound, the Drug metabolism result in data set [13] is listed as “metabolite_detected”. Besides, the result in data set [1] was inactive.

These data come from ChEMBL document CHEMBL3632548, “Oxidized Metabolites of 20-Hydroxyecdysone and Their Activity on Skeletal Muscle Cells: Preparation of a Pair of Desmotropes with Opposite Bioactivities” (J Nat Prod, 2015).
